Values after ≈ are worked out from the molar mass of the structure shown.
Assays:
Micrococcus luteus [1] = assay: Antibacterial activity against Micrococcus luteus MTCC 2470 after 24 hrs by well diffusion assay; assay type: functional; details: MTCC 2470, 24 h
Staphylococcus aureus [2] = assay: Antibacterial activity against Staphylococcus aureus MTCC 96 after 24 hrs by well diffusion assay; assay type: functional; details: MTCC 96, 24 h
Staphylococcus aureus [3] = assay: Antibacterial activity against Staphylococcus aureus MLS-16 MTCC 2940 after 24 hrs by well diffusion assay; assay type: functional; details: MLS-16 MTCC 2940, 24 h
Candida albicans [4] = assay: Antifungal activity against Candida albicans MTCC 3017 after 24 hrs by well diffusion assay; assay type: functional; details: MTCC 3017, 24 h
Summary of the method: (§1)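 Well diffusion screen against Candida and related fungal strains. Read-out is MIC in µg/mL, with miconazole as the reference drug.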

Bacillus subtilis [5] = assay: Antibacterial activity against Bacillus subtilis MTCC 121 after 24 hrs by well diffusion assay; assay type: functional; details: MTCC 121, 24 h
Escherichia coli = assay: Antibacterial activity against Escherichia coli MTCC 739 after 24 hrs by well diffusion assay; assay type: functional; details: MTCC 739, 24 h
Raoultella planticola = assay: Antibacterial activity against Klebsiella planticola MTCC 530 after 24 hrs by well diffusion assay; assay type: functional; details: MTCC 530, 24 h
Pseudomonas aeruginosa = assay: Antibacterial activity against Pseudomonas aeruginosa MTCC 2453 after 24 hrs by well diffusion assay; assay type: functional; details: MTCC 2453, 24 h
Micrococcus luteus [6] = assay: Bactericidal activity against Micrococcus luteus MTCC 2470 after 24 hrs; assay type: functional; details: MTCC 2470, 24 h
Summary of the method: (§2)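 Minimum bactericidal concentration was determined on four Gram-positive strains, for the compounds active in the preliminary antibacterial screen.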

Bacillus subtilis [7] = assay: Bactericidal activity against Bacillus subtilis MTCC 121 after 24 hrs by well diffusion assay; assay type: functional; details: MTCC 121, 24 h; summary of the method: as §2
Micrococcus luteus [8] = assay: Antibiofilm activity against Micrococcus luteus MTCC 2470 after 24 hrs by crystal violet staining based method; assay type: functional, organism-based; details: MTCC 2470, 24 h
Summary of the method: (§3)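 Biofilm inhibition was tested on the four Gram-positive strains, using crystal violet staining.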

Bacillus subtilis [9] = assay: Antibiofilm activity against Bacillus subtilis MTCC 121 after 24 hrs by well diffusion assay by crystal violet staining based method; assay type: functional, organism-based; details: MTCC 121, 24 h; summary of the method: as §3
Staphylococcus aureus [10] = assay: Bactericidal activity against Staphylococcus aureus MTCC 96 after 24 hrs; assay type: functional; details: MTCC 96, 24 h; summary of the method: as §2
Staphylococcus aureus [11] = assay: Antibiofilm activity against Staphylococcus aureus MTCC 96 after 24 hrs by crystal violet staining based method; assay type: functional, organism-based; details: MTCC 96, 24 h; summary of the method: as §3
[12] = Cytotoxicity against human DU145 cells by MTT assay; assay type: functional, cell-based; details: DU-145
HepG2 = assay: Cytotoxicity against human HepG2 cells by MTT assay; assay type: functional, cell-based
[13] = Cytotoxicity against human SKOV3 cells by MTT assay; assay type: functional, cell-based; details: SK-OV-3
MDA-MB-231 = assay: Cytotoxicity against human MDA-MB-231 cells by MTT assay; assay type: functional, cell-based
Staphylococcus aureus [14] = assay: Bactericidal activity against Staphylococcus aureus MLS-16 MTCC 2940 after 24 hrs; assay type: functional; details: MLS-16 MTCC 2940, 24 h; summary of the method: as §2
Candida albicans [15] = assay: Antifungal activity against Candida albicans MTCC 183 after 24 hrs by well diffusion assay; assay type: functional; details: MTCC 183, 24 h; summary of the method: as §1
Candida albicans [16] = assay: Antifungal activity against Candida albicans MTCC 227 after 24 hrs by well diffusion assay; assay type: functional; details: MTCC 227, 24 h; summary of the method: as §1
Candida albicans [17] = assay: Antifungal activity against Candida albicans MTCC 854 after 24 hrs by well diffusion assay; assay type: functional; details: MTCC 854, 24 h; summary of the method: as §1
Candida albicans [18] = assay: Antifungal activity against Candida albicans MTCC 1637 after 24 hrs by well diffusion assay; assay type: functional; details: MTCC 1637, 24 h; summary of the method: as §1
Candida albicans [19] = assay: Antifungal activity against Candida albicans MTCC 3018 after 24 hrs by well diffusion assay; assay type: functional; details: MTCC 3018, 24 h; summary of the method: as §1
Candida albicans [20] = assay: Antifungal activity against Candida albicans MTCC 3958 after 24 hrs by well diffusion assay; assay type: functional; details: MTCC 3958, 24 h; summary of the method: as §1
Candida albicans [21] = assay: Antifungal activity against Candida albicans MTCC 4748 after 24 hrs by well diffusion assay; assay type: functional; details: MTCC 4748, 24 h; summary of the method: as §1
Candida albicans [22] = assay: Antifungal activity against Candida albicans MTCC 7315 after 24 hrs by well diffusion assay; assay type: functional; details: MTCC 7315, 24 h; summary of the method: as §1
Candida parapsilosis [23] = assay: Antifungal activity against Candida parapsilosis MTCC 1744 after 24 hrs by well diffusion assay; assay type: functional; details: Lodderomyces parapsilosis, MTCC 1744, 24 h; summary of the method: as §1
[Candida] aaseri = Antifungal activity against Candida aaseri MTCC 1962 after 24 hrs by well diffusion assay; assay type: functional; details: Yamadazyma aaseri, MTCC 1962, 24 h; summary of the method: as §1
Nakaseomyces glabratus = assay: Antifungal activity against Candida glabrata MTCC 3019 after 24 hrs by well diffusion assay; assay type: functional; details: MTCC 3019, 24 h; summary of the method: as §1
Pichia kudriavzevii = assay: Antifungal activity against Pichia kudriavzevii MTCC 3020 after 24 hrs by well diffusion assay; assay type: functional; details: MTCC 3020, 24 h; summary of the method: as §1
Pichia sporocuriosa = assay: Antifungal activity against Issatchenkia hanoiensis MTCC 4755 after 24 hrs by well diffusion assay; assay type: functional; details: MTCC 4755, 24 h; summary of the method: as §1
Candida parapsilosis [24] = assay: Inhibition of ergosterol biosynthesis in Candida parapsilosis MTCC 1744 assessed as mean ergosterol content at 2 ug/ml after 20 hrs by spectrophotometric analysis (Rvb=1.62 +/- 0.08 ug/ml); assay type: functional
Candida parapsilosis [25] = assay: Inhibition of ergosterol biosynthesis in Candida parapsilosis MTCC 1744 assessed as mean ergosterol content at 4 ug/ml after 20 hrs by spectrophotometric analysis (Rvb=1.62 +/- 0.08 ug/ml); assay type: functional
Candida parapsilosis [26] = assay: Inhibition of ergosterol biosynthesis in Candida parapsilosis MTCC 1744 assessed as mean ergosterol content at 8 ug/ml after 20 hrs by spectrophotometric analysis (Rvb=1.62 +/- 0.08 ug/ml); assay type: functional
Candida parapsilosis [27] = assay: Inhibition of ergosterol biosynthesis in Candida parapsilosis MTCC 1744 assessed as mean ergosterol content at 16 ug/ml after 20 hrs by spectrophotometric analysis (Rvb=1.62 +/- 0.08 ug/ml); assay type: functional

## CCCCCCCCC(CCCCCCCCC(=O)OC)SCC(=O)N[C@H](C(=O)OC)c1c[nH]cn1 (stereo partly drawn)
Micrococcus luteus [1]
  MIC: 3.9 µg/mL (≈ 7.42 µM)
Staphylococcus aureus [2]
  MIC: > 125 µg/mL
Staphylococcus aureus [3]
  MIC: > 125 µg/mL
Candida albicans [4]
  MIC: > 125 µg/mL
Bacillus subtilis [5]
  MIC: 3.9 µg/mL (≈ 7.42 µM)
Escherichia coli
  MIC: > 125 µg/mL
Raoultella planticola
  MIC: > 125 µg/mL
Pseudomonas aeruginosa
  MIC: > 125 µg/mL
Micrococcus luteus [6]
  MBC: 7.8 µg/mL (≈ 14.8 µM)
Bacillus subtilis [7]
  MBC: 3.9 µg/mL (≈ 7.42 µM)
Micrococcus luteus [8]
  IC50: 2100 nM
Bacillus subtilis [9]
  IC50: 1900 nM

## CCCCCCCCC(CCCCCCCCC(=O)OC)SCC(=O)N[C@H](C(=O)OC)[C@@H](C)CC (stereo partly drawn)
Micrococcus luteus [1]
  MIC: 31.2 µg/mL (≈ 60.5 µM)
Staphylococcus aureus [2]
  MIC: 31.2 µg/mL (≈ 60.5 µM)
Staphylococcus aureus [3]
  MIC: > 125 µg/mL
Candida albicans [4]
  MIC: > 125 µg/mL
Bacillus subtilis [5]
  MIC: > 125 µg/mL
Escherichia coli
  MIC: > 125 µg/mL
Raoultella planticola
  MIC: > 125 µg/mL
Pseudomonas aeruginosa
  MIC: > 125 µg/mL
Micrococcus luteus [6]
  MBC: 31.2 µg/mL (≈ 60.5 µM)
Staphylococcus aureus [10]
  MBC: 31.2 µg/mL (≈ 60.5 µM)
Micrococcus luteus [8]
  IC50: 16800 nM
Staphylococcus aureus [11]
  IC50: 21.5 µM
[12]
  IC50: 19 µM
HepG2
  IC50: 15.3 µM
[13]
  IC50: 16.4 µM
MDA-MB-231
  IC50: 22.4 µM

## O=C(O)c1cn(C2CC2)c2cc(N3CCNCC3)c(F)cc2c1=O [CIPROFLOXACIN]
Micrococcus luteus [1]
  MIC: 0.9 µg/mL (≈ 2.72 µM)
Staphylococcus aureus [2]
  MIC: 0.9 µg/mL (≈ 2.72 µM)
Staphylococcus aureus [3]
  MIC: 0.9 µg/mL (≈ 2.72 µM)
Candida albicans [4]
  MIC: > 125 µg/mL
Bacillus subtilis [5]
  MIC: 0.9 µg/mL (≈ 2.72 µM)
Escherichia coli
  MIC: 0.9 µg/mL (≈ 2.72 µM)
Raoultella planticola
  MIC: 0.9 µg/mL (≈ 2.72 µM)
Pseudomonas aeruginosa
  MIC: 0.9 µg/mL (≈ 2.72 µM)
Micrococcus luteus [6]
  MBC: 0.9 µg/mL (≈ 2.72 µM)
Staphylococcus aureus [10]
  MBC: 1.9 µg/mL (≈ 5.73 µM)
Staphylococcus aureus [14]
  MBC: 1.9 µg/mL (≈ 5.73 µM)
Bacillus subtilis [7]
  MBC: 1.9 µg/mL (≈ 5.73 µM)
Micrococcus luteus [8]
  IC50: 500 nM
Bacillus subtilis [9]
  IC50: 500 nM

## COc1cccc2c1C(=O)c1c(O)c3c(c(O)c1C2=O)C[C@@](O)(C(=O)CO)C[C@@H]3O[C@H]1C[C@H](N)[C@H](O)[C@H](C)O1 [DOXORUBICIN]
HepG2
  IC50: 0.8 µM
[13]
  IC50: 0.8 µM
MDA-MB-231
  IC50: 0.7 µM

## Clc1ccc(COC(Cn2ccnc2)c2ccc(Cl)cc2Cl)c(Cl)c1 (stereo not drawn) [MICONAZOLE]
Micrococcus luteus [1]
  MIC: > 125 µg/mL
Staphylococcus aureus [2]
  MIC: > 125 µg/mL
Staphylococcus aureus [3]
  MIC: > 125 µg/mL
Candida albicans [4]
  MIC: 7.8 µg/mL (≈ 18.7 µM)
Bacillus subtilis [5]
  MIC: > 125 µg/mL
Escherichia coli
  MIC: > 125 µg/mL
Raoultella planticola
  MIC: > 125 µg/mL
Pseudomonas aeruginosa
  MIC: > 125 µg/mL
Candida albicans [15]
  MFC: 7.8 µg/mL (≈ 18.7 µM)
  MIC: 7.8 µg/mL (≈ 18.7 µM)
Candida albicans [16]
  MFC: 15.6 µg/mL (≈ 37.5 µM)
  MIC: 7.8 µg/mL (≈ 18.7 µM)
Candida albicans [17]
  MFC: 7.8 µg/mL (≈ 18.7 µM)
  MIC: 7.8 µg/mL (≈ 18.7 µM)
Candida albicans [18]
  MFC: 15.6 µg/mL (≈ 37.5 µM)
  MIC: 7.8 µg/mL (≈ 18.7 µM)
Candida albicans [19]
  MFC: 7.8 µg/mL (≈ 18.7 µM)
  MIC: 7.8 µg/mL (≈ 18.7 µM)
Candida albicans [20]
  MFC: 7.8 µg/mL (≈ 18.7 µM)
  MIC: 7.8 µg/mL (≈ 18.7 µM)
Candida albicans [21]
  MFC: 7.8 µg/mL (≈ 18.7 µM)
  MIC: 7.8 µg/mL (≈ 18.7 µM)
Candida albicans [22]
  MFC: 15.6 µg/mL (≈ 37.5 µM)
  MIC: 7.8 µg/mL (≈ 18.7 µM)
Candida parapsilosis [23]
  MFC: 7.8 µg/mL (≈ 18.7 µM)
  MIC: 7.8 µg/mL (≈ 18.7 µM)
[Candida] aaseri
  MFC: 15.6 µg/mL (≈ 37.5 µM)
  MIC: 7.8 µg/mL (≈ 18.7 µM)
Nakaseomyces glabratus
  MFC: 7.8 µg/mL (≈ 18.7 µM)
  MIC: 7.8 µg/mL (≈ 18.7 µM)
Pichia kudriavzevii
  MFC: 7.8 µg/mL (≈ 18.7 µM)
  MIC: 7.8 µg/mL (≈ 18.7 µM)
Pichia sporocuriosa
  MFC: 7.8 µg/mL (≈ 18.7 µM)
  MIC: 7.8 µg/mL (≈ 18.7 µM)
Candida parapsilosis [24]
  Activity: 1.28 µg/mL
Candida parapsilosis [25]
  Activity: 0.54 µg/mL
Candida parapsilosis [26]
  Activity: 0.24 µg/mL
Candida parapsilosis [27]
  Activity: 0.09 µg/mL
